Reference: ChEMBL document CHEMBL3286209, “Synthesis and biological activities of novel pleuromutilin derivatives with a substituted thiadiazole moiety as potent drug-resistant bacteria inhibitors” (J Med Chem, 2014)
≈ marks a conversion by molar mass, not a printed value.

Legend:
Staphylococcus aureus [1] = assay: Antibacterial activity against methicillin-resistant Staphylococcus aureus after 48 hrs by agar dilution method; type: functional
Outline: (§1)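 Agar dilution per NCCLS using clinical isolates. Compound DMSO/water solutions are 2-fold serially diluted in water, then mixed 1:10 into hot Mueller–Hinton agar. Inocula come from blood slants, adjusted to about 10⁵−10⁶ cfu/mL in 0.90% saline, and spotted at 10 μL. Plates incubated at 36.5 °C for 48 h. MIC is the lowest concentration giving complete growth inhibition. Run in triplicate at pH 7.40.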

[2] = tested on: Staphylococcus epidermidis; assay: Antibacterial activity against methicillin-resistant Staphylococcus epidermidis after 48 hrs by agar dilution method; type: functional; outline: as §1
Streptococcus agalactiae [3] = assay: Antibacterial activity against Streptococcus agalactiae after 48 hrs by agar dilution method; type: functional
Outline: (§2)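 Agar dilution per NCCLS on Mueller–Hinton agar; compound in DMSO/water, 2-fold serial dilutions in distilled water, 2 mL dilution mixed into 18 mL hot agar. Clinical isolates from blood slants, adjusted to about 10⁵−10⁶ cfu/mL in 0.90% saline; 10 μL spotted. Incubated 36.5 °C for 48 h; MIC = lowest concentration giving complete growth inhibition. Triplicate runs.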

Escherichia coli [4] = assay: Antibacterial activity against Escherichia coli after 48 hrs by agar dilution method; type: functional; outline: as §2
Staphylococcus aureus [5] = assay: Antibacterial activity against methicillin-resistant Staphylococcus aureus at 320 ug/ml after 24 hrs by Oxford cup assay; type: functional; settings: read-out: IZ
Outline: (§3)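 Oxford cup diffusion using clinical isolates. Inocula are made in 0.9% saline to a McFarland standard and spread on nutrient agar. […] Inhibition zone diameter is measured after 24 h at 37 °C. Run in triplicate.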

Staphylococcus aureus [6] = assay: Antibacterial activity against methicillin-resistant Staphylococcus aureus at 160 ug/ml after 24 hrs by Oxford cup assay; type: functional; settings: read-out: IZ; outline: as §3
[7] = tested on: Staphylococcus epidermidis; assay: Antibacterial activity against methicillin-resistant Staphylococcus epidermidis at 320 ug/ml after 24 hrs by Oxford cup assay; type: functional; settings: read-out: IZ; outline: as §3
[8] = tested on: Staphylococcus epidermidis; assay: Antibacterial activity against methicillin-resistant Staphylococcus epidermidis at 160 ug/ml after 24 hrs by Oxford cup assay; type: functional; settings: read-out: IZ; outline: as §3
Escherichia coli [9] = assay: Antibacterial activity against Escherichia coli at 320 ug/ml after 24 hrs by Oxford cup assay; type: functional; settings: read-out: IZ
Outline: (§4)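 Oxford cup diffusion: saline inoculum set by McFarland standard, spread on nutrient agar plates. […] Inhibition zone measured after 24 h at 37 °C; triplicate.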

Escherichia coli [10] = assay: Antibacterial activity against Escherichia coli at 160 ug/ml after 24 hrs by Oxford cup assay; type: functional; settings: read-out: IZ; outline: as §4
Streptococcus agalactiae [11] = assay: Antibacterial activity against Streptococcus agalactiae at 320 ug/ml after 24 hrs by Oxford cup assay; type: functional; settings: read-out: IZ; outline: as §4
Streptococcus agalactiae [12] = assay: Antibacterial activity against Streptococcus agalactiae at 160 ug/ml after 24 hrs by Oxford cup assay; type: functional; settings: read-out: IZ; outline: as §4
[13] = Cmax in Sprague-Dawley rat at 5 mg/kg, iv; type: ADME, organism-based; set-up: dose 5 mg/kg, route intravenous; settings: in vivo
Outline: (§5)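 Male SD rats, 220−250 g, 6−8 weeks old, n = 3, fasted overnight and for 6 h after dosing. Dosed in 5% Tween in water, 5 mg/kg iv or 15 mg/kg po. Serial retrobulbar blood samples into EDTA-K₂ tubes; plasma levels by HPLC. Parameters from mean plasma concentration by noncompartmental analysis.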

[14] = Tmax in Sprague-Dawley rat at 5 mg/kg, iv; type: ADME, organism-based; set-up: dose 5 mg/kg, route intravenous; settings: in vivo; outline: as §5
[15] = Elimination half life in Sprague-Dawley rat at 5 mg/kg, iv; type: ADME, organism-based; set-up: dose 5 mg/kg, route intravenous; settings: in vivo, read-out: beta t1/2 (converted); outline: as §5
[16] = Clearance in Sprague-Dawley rat at 5 mg/kg, iv; type: ADME, organism-based; set-up: dose 5 mg/kg, route intravenous; settings: in vivo; outline: as §5
[17] = Volume of distribution at steady state in Sprague-Dawley rat at 5 mg/kg, iv; type: ADME, organism-based; set-up: dose 5 mg/kg, route intravenous; settings: in vivo, read-out: Vdss; outline: as §5
[18] = Mean residence time in Sprague-Dawley rat at 5 mg/kg, iv; type: ADME, organism-based; set-up: dose 5 mg/kg, route intravenous; settings: in vivo; outline: as §5
[19] = AUC (0 to infinity) in Sprague-Dawley rat at 5 mg/kg, iv; type: ADME, organism-based; set-up: time infinity, dose 5 mg/kg, route intravenous; settings: plasma; outline: as §5
[20] = Cmax in Sprague-Dawley rat at 15 mg/kg, po; type: ADME, organism-based; set-up: dose 15 mg/kg, route oral; settings: in vivo; outline: as §5
[21] = Tmax in Sprague-Dawley rat at 15 mg/kg, po; type: ADME, organism-based; set-up: dose 15 mg/kg, route oral; settings: in vivo; outline: as §5
[22] = Elimination half life in Sprague-Dawley rat at 15 mg/kg, po; type: ADME, organism-based; set-up: dose 15 mg/kg, route oral; settings: in vivo, read-out: beta t1/2 (converted); outline: as §5
[23] = Clearance in Sprague-Dawley rat at 15 mg/kg, po; type: ADME, organism-based; set-up: dose 15 mg/kg, route oral; settings: in vivo; outline: as §5
Rattus norvegicus = assay: Volume of distribution at steady state in Sprague-Dawley rat at 15 mg/kg, po; type: ADME, organism-based; set-up: dose 15 mg/kg, route oral; settings: in vivo; outline: as §5
[24] = Mean residence time in Sprague-Dawley rat at 15 mg/kg, po; type: ADME, organism-based; set-up: dose 15 mg/kg, route oral; settings: in vivo; outline: as §5
[25] = AUC (0 to infinity) in Sprague-Dawley rat at 15 mg/kg, po; type: ADME, organism-based; set-up: time infinity, dose 15 mg/kg, route oral; settings: plasma; outline: as §5
[26] = Oral bioavailability in Sprague-Dawley rat at 15 mg/kg; type: ADME, organism-based; settings: in vivo; outline: as §5
[27] = Oral bioavailability in duck; type: ADME, organism-based; settings: anas platyrhynchos, in vivo
[28] = Oral bioavailability in chicken; type: ADME, organism-based, Gallus gallus; settings: in vivo

Structure (SMILES) | MIC (Staphylococcus aureus [1]) [µg/mL] | MIC [2] [µg/mL] | MIC (Streptococcus agalactiae [3]) [µg/mL] | MIC (Escherichia coli [4]) [µg/mL] | zone of inhibition at 320 µg/mL (Staphylococcus aureus [5]) [mm] | zone of inhibition at 160 µg/mL (Staphylococcus aureus [6]) [mm] | zone of inhibition at 320 µg/mL [7] [mm] | zone of inhibition at 160 µg/mL [8] [mm] | zone of inhibition at 320 µg/mL (Escherichia coli [9]) [mm] | zone of inhibition at 160 µg/mL (Escherichia coli [10]) [mm] | zone of inhibition at 320 µg/mL (Streptococcus agalactiae [11]) [mm] | zone of inhibition at 160 µg/mL (Streptococcus agalactiae [12]) [mm] | Cmax [13] [ng/mL] | Tmax [14] [min] | half-life [15] [h] | clearance [16] [mL/min/kg] | Vd [17] [L/kg] | MRT [18] [h] | AUC(0-inf) [19] [ng·h/mL] | Cmax [20] [ng/mL] | further results
C=C[C@]1(C)C[C@@H](OC(=O)CSc2nnc(N)s2)[C@]2(C)[C@H](C)CC[C@]3(CCC(=O)[C@H]32)[C@@H](C)[C@@H]1O | 0.5 (≈ 1.01 µM) | 1 (≈ 2.03 µM) | 0.25 (≈ 0.506 µM) | 8 (≈ 16.2 µM) | 15.6 | 13 | 15.2 | 12.8 | 14.3 | 12.4 | 17.3 | 15 | 13600 | 4.8 | 3.4 | 5.41 | 0.92 | 2.84 | 15400 | 3070 | Tmax [21]: 0.75 h; half-life [22]: 6.07 h; CL/F [23]: 10.2 mL/min/kg; Vdss (Rattus norvegicus): 5.14 L/kg; MRT [24]: 8.42 h; AUC(0-inf) [25]: 24600 ng·h/mL; bioavailability [26]: 35.8%
C=C[C@]1(C)C[C@@H](OC(=O)CSc2nnc(NC(=O)CN3CCCCC3)s2)[C@]2(C)[C@H](C)CC[C@]3(CCC(=O)[C@H]32)[C@@H](C)[C@@H]1O | 0.5 (≈ 0.808 µM) | 1 (≈ 1.62 µM) | 0.5 (≈ 0.808 µM) | 16 (≈ 25.9 µM) | 18.8 | 13.8 | 17.4 | 14.5 | 13.3 | 11.7 | 17.7 | 13.5 | 11300 | 4.8 | 3.89 | 5.9 | 1.02 | 2.88 | 14100 | 4650 | Tmax [21]: 0.75 h; half-life [22]: 5.98 h; CL/F [23]: 10.4 mL/min/kg; Vdss (Rattus norvegicus): 4.91 L/kg; MRT [24]: 7.91 h; AUC(0-inf) [25]: 24100 ng·h/mL; bioavailability [26]: 39.7%
C=C[C@]1(C)C[C@@H](OC(=O)CSCCN(CC)CC)[C@]2(C)[C@H](C)CC[C@]3(CCC(=O)[C@H]32)[C@@H](C)[C@@H]1O [TIAMULIN] | 0.5 (≈ 1.01 µM) | 2 (≈ 4.05 µM) | 0.5 (≈ 1.01 µM) | 16 (≈ 32.4 µM) | 17.2 | 16.9 | 15.6 | 13.9 | 15.8 | 13.6 | 16.1 | 14.6 | – | – | – | – | – | – | – | – | –
C=C[C@]1(C)C[C@@H](OC(=O)CSC(C)(C)CNC(=O)[C@H](N)C(C)C)[C@]2(C)[C@H](C)CC[C@]3(CCC(=O)[C@H]32)[C@@H](C)[C@@H]1O [VALNEMULIN] | – | – | – | – | – | – | – | – | – | – | – | – | – | – | – | – | – | – | – | – | bioavailability [27]: 36.7%; bioavailability [28]: 74%
